SMARCA2 activ = SMARCA2 (BRM) function activators, primary screen, cell-based, luminescence, high throughput; 370,000 compounds, 1% hits; MG213 cells, MMTV-luciferase reporter, dexamethasone, overnight; activation, % at 9.1 µM; AID 652017, 2013; in the data active = activation above about 7.8%;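 also: 0% = vehicle wells and 100% = reference activator wells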
H9c2 TAG inh = inhibitors of triacylglycerol accumulation, primary screen, cell-based, uHTS, fluorescence, H9c2; H9c2 cells, Nile Red lipid (TAG) fluorescence; cells loaded with 200 µM oleic acid; inhibition, % at 12.5 µM; 230,000 compounds, 0.66% hits;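 active = pattern-corrected inhibition of lipid staining of at least 50% with the nuclear-stain viability signal not falling by more than 50%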;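 also: 0% = DMSO wells and 100% = triacsin C control wells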
Efflux pump mplx = inhibitors of Candida efflux pumps in yeast, primary screen, S. cerevisiae, Nile Red, multiplex; S. cerevisiae Candida pump triplex; inhibition, % at 10 µM; 330,000 compounds, 0.44% hits;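 active = plate passing quality check with inhibition over a set limit, or well fluorescence over plate mean plus 4 SD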;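 also: Nile Red retained in pooled yeast measured as flow cytometry median fluorescence; 0% = buffer negative control and 100% = Enniatin B positive control; higher means more Nile Red kept so more efflux inhibition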
AHR activator = AHR activators, primary screen, cell-based, luminescence, luciferase reporter, human; Aryl hydrocarbon receptor (Homo sapiens), P35869; AHR-responsive luciferase reporter cells; activation, % at 5 µM; 320,000 compounds, 2.5% hits; in the data active = activation above about 47%;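 also: 0% = vehicle wells and 100% = reference agonist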
Target sequence (P35869 whole entry, looked up): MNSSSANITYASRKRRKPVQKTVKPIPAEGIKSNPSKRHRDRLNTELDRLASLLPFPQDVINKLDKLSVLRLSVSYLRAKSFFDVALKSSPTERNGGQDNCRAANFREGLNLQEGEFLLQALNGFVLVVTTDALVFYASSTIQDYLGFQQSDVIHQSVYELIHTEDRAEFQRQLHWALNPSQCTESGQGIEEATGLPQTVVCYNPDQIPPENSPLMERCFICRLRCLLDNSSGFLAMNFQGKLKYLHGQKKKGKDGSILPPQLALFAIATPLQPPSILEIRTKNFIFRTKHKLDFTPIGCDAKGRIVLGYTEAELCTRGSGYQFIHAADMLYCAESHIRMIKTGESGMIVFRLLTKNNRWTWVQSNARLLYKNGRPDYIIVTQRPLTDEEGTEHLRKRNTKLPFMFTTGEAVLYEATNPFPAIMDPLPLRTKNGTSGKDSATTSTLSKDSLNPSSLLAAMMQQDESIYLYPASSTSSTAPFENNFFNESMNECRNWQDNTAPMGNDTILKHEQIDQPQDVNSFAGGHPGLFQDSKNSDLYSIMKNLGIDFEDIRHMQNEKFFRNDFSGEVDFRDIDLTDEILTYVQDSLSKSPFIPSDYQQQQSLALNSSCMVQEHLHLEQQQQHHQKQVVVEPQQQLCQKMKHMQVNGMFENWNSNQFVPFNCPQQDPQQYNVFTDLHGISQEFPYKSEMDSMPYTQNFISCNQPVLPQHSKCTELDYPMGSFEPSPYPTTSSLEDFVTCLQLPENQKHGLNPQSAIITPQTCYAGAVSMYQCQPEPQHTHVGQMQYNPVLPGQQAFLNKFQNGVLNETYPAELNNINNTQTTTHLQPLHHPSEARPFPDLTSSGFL
Tb MetRS inh = T. brucei MetRS inhibitors, primary screen, biochemical, luminescence; methionyl-tRNA synthetase (Trypanosoma brucei brucei); purified T. brucei MetRS, ATP depletion, Kinase-Glo luminescence; inhibition, % at 11.9 µM; 360,000 compounds, 0.4% hits; AID 624268, 2012;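 active = inhibition above a per-plate cutoff of the control wells' mean inhibition plus 3 SD, cut at about 5.5% in these data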;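 also: 0% = DMSO wells median and 100% = median of wells with control inhibitor compound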
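assay system = parasite MetRS enzyme | timing = 15 min preincubation, 2 h reaction, all 25 °C | evaluation = percent inhibition relative to median high and low control wells | medium = HEPES buffer containing pyrophosphatase, BSA, spermine, DTT | compound = single dose, 11.9 µM final nominal, 0.9% final DMSO | detection = Kinase-Glo luminescence, ATP depletion format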
Numbers without * were called inactive; . = no result shown. This is a sample that favours compounds with a hit; in the whole collection about 4.1% have one here.

SMILES | SMARCA2 activ | H9c2 TAG inh | Efflux pump mplx | AHR activator | Tb MetRS inh
COC(=O)[C@]12C[C@H](CC(=O)N3CCCC3)C(=O)N(Cc3ccccc3)C1=C[C@H](C(C)(C)C)O[C@@H]2C | -4 | . | . | . | .
COc1ccc(/C=N/Nc2cc(N3CCCC3)nc(N3CCCC3)n2)cc1 | -1 | . | 0 | 68* | 0
O=C(CSc1nnc(-c2ccncc2)n1-c1ccccc1)Nc1ccc2c(c1)OCCO2 | -5 | . | . | . | .
CCCC1CCC2(CCC(=O)N2CCOC)CC1 (centres undefined) | -4 | . | . | . | .
COc1cc(/C(C#N)=C/c2ccccc2)c([N+](=O)[O-])cc1OC | -1 | 18 | 0 | 47* | 0
c1ccc2c(c1)OCCOCCOc1ccccc1OCCOCCO2 | -1 | . | 0 | 64* | -1
COC(=O)[C@]12C[C@H](CC(=O)NCC34CC5CC(CC(C5)C3)C4)C(=O)N(CCC3=CCCCC3)C1=C[C@H](C(C)C)O[C@@H]2C1CC1 | -1 | . | . | . | .
Nc1[nH]nc2nc(N3CCCC3)nc(-c3ccccc3)c12 | 1 | 18 | 0 | 9 | 1
CN(C)c1ccc(/C=N/NC(=O)c2sccc2-n2cccc2)cc1 | 0 | -3 | 0 | 72* | -1
CN1CCN(c2nc(-c3ccccc3)nc3c2oc2ccccc23)CC1 | 2 | 32 | 0 | -4 | -1
COc1cc(/C=N/Nc2ccc(F)cc2F)cc(OC)c1OC | -2 | . | 0 | 70* | -1
O=C(Nc1ccccc1N1CCOCC1)c1cccc([N+](=O)[O-])c1 | -1 | . | 0 | 67* | 0
CCCCNc1c(-c2ccc(SC(C)CC)cc2)nc2cnccn12 (centres undefined) | . | 0 | 2 | 48* | 0
O=C(c1ccccc1)c1cc2cc(Cl)ccc2[nH]1 | 4 | . | 0 | 4 | -1
O=C(CSc1ccc(C(F)(F)F)cc1[N+](=O)[O-])Nc1ccccc1 | 2 | . | 0 | 48* | 7.6*
Cc1[nH]nc(Nc2ccc(Br)cc2)c1[N+](=O)[O-] | 2 | -11 | 0 | 125* | 0
Cc1cc(C)c2nc(NC(=O)C3CC(=O)N(Cc4ccco4)C3)sc2c1 (centres undefined) | 1 | 14 | 0 | 26 | -2
CCN(CC)C(=O)c1cc(-c2ccc3c(c2)OCO3)on1 | 3 | . | 0 | 73* | -1
CCCCOCCCNC(=O)C[C@H]1C[C@@]2(C(=O)OC)C(=C[C@H](C(C)C)O[C@@H]2C2CC2)N(CCC2=CCCCC2)C1=O | -2 | . | . | . | .
COc1cccc([C@@H]2Oc3ccc(OC)cc3C(=O)[C@H]2OC(=O)NCc2ccc3c(c2)OCO3)c1 | . | . | 0 | 54* | .
Cc1nc(N)sc1-c1csc(Nc2ccc(Cl)cn2)n1 | -2 | . | 0 | 76* | 1
C[C@@H]1ON(C)[C@H]2C[C@H]3c4[nH]c5c(-c6ccc7c(c6)OCO7)cccc5c4CCN3C(=O)[C@@H]12 | 1 | . | . | . | .
Cn1c(SCC(=O)Nc2ccccc2)nc2c([nH]c3ccccc32)c1=O | 1 | 8 | 0 | 53* | 0
Oc1ccc(C=Nc2ccccc2-c2nc3ccccc3[nH]2)c(O)c1 | 4 | . | 0 | 95* | -1
FC(F)(F)c1nnc(-c2ccccc2)nc1N1CCOCC1 | -4 | . | 0 | 53* | -1
SMILES | SMARCA2 activ | H9c2 TAG inh | Efflux pump mplx | AHR activator | Tb MetRS inh
Cc1ccc(C)c(S(=O)(=O)N2CCN(C(=O)c3ccc(-n4cncn4)c([N+](=O)[O-])c3)CC2)c1 | -2 | -9 | 0 | -1 | 1
COc1cccc(N(C)C(=O)[C@@H](C2CC2)[C@@H](O)c2ccc(C(C)=O)cc2)c1 | -2 | . | . | . | .
COc1ccccc1NC(=O)CC1Nc2ccccc2NC1=O (centres undefined) | 1 | 15 | 0 | 56* | 0
CCOC(=O)[C@]12CCCCC/C=C\1N(CCc1ccc(Cl)cc1)C(=O)[C@H]2CC(=O)NCC1CCCCC1 | 0 | . | . | . | .
CCN1c2ccccc2-c2nc3ccccc3n2C1c1ccncc1 (centres undefined) | 0 | 2 | 0 | 11 | 0
O=C(Cc1ccccc1)Nc1ccc(NC(=O)c2ccccc2)nc1 | 4 | . | 0 | 3 | 1
N#CCCn1nc(-c2ccccc2)cc1Nc1ccccc1NC(=O)c1cccs1 | -6 | 6 | 0 | 49* | 0
FC(F)Oc1ccc(-c2csc(=Nc3cccnc3)n2CC2CCCO2)cc1 (centres undefined) | -4 | . | 0 | 48* | 0
Nc1ccccc1NC1=CC(=O)CC(c2ccco2)C1 (centres undefined) | 7.9* | 7 | 0 | 6 | -1
COc1ccc(CSc2nnc(SCC(=O)Nc3ccc(S(N)(=O)=O)cc3)s2)cc1 | -5 | . | . | . | .
O=C(CCC(=O)Nc1ccccc1)N/N=C/c1ccco1 | 4 | . | 0 | 4 | 0
COc1ccc(/C(N)=N/OC(=O)c2cccc([N+](=O)[O-])c2C)cc1 | -2 | -16 | 0 | 54* | 0
CC(C)c1nnc(NC(=O)c2cccs2)s1 | 1 | 11 | 0 | 53* | -1
Cc1ccc(C(=O)NCCSc2c(C)[nH]c3ccccc23)cc1[N+](=O)[O-] | 1 | 15 | 0 | 18 | 0

Screening results from PubChem BioAssay.
